In one assay the test system is HEK293. Nature of the assay: Inhibition of mouse GAT4 expressed in HEK cells assessed as remaining [3H]-GABA uptake at 100 uM after 25 mins by liquid scintillation counting analysis relative to control. The class given is cell-based. The method in brief:
(§1)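 The assay used the standardized [³H]GABA uptake format in HEK lines, each stably expressing one murine GAT subtype (mGAT1, mGAT2, mGAT3 or mGAT4). The value is the remaining [³H]GABA uptake with 100 μM test compound present.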

Assay [1] has as its target Sodium- and chloride-dependent GABA transporter 1 (Mus musculus, UniProt P31648). The format is cell-based, HEK293.
Assay [2] has as its system Betaine/GABA transporter BGT1 (mGAT2, slc6a12, Mus musculus). The assay is described as follows: Inhibition of mouse GAT2 expressed in HEK cells assessed as remaining [3H]-GABA uptake at 100 uM after 25 mins by liquid scintillation counting analysis relative to control. To be noted: HEK293.
The subject of assay [3] is GABA transporter 3 (mGAT3, slc6a13, Mus musculus). Nature of the assay: Inhibition of mouse GAT3 expressed in HEK cells assessed as remaining [3H]-GABA uptake at 100 uM after 25 mins by liquid scintillation counting analysis relative to control. To be noted: HEK293.
A short description of the next assay: cells. The format is cell-based. As to conditions: HEK293.
Assay [4] has as its target Sodium- and chloride-dependent GABA transporter 1 (Mus musculus) (UniProt P31648). The assay is described as follows: Inhibition of mouse GAT1 expressed in HEK cells assessed as remaining [3H]-GABA uptake at 100 uM after 25 mins by liquid scintillation counting analysis relative to control. The format is cell-based. To be noted: HEK293. The method in brief:
as §1

Each structure is given as a SMILES string.

For `O=C(O)C1CCCN(CCO/C=C/c2cc(F)ccc2Cc2ccccc2F)C1` (configuration not stated), the values for the Activity (in the assay on HEK293; in assay [2]; in assay [3]) were 53.8%, 47.8% and 83.7%, respectively. This molecule also gave an IC50 in assay [1] of 10.2 µM.

On to `O=C(c1ccc(F)cc1)c1ccc(F)cc1/C=C\OCCN1CCCC(C(=O)O)C1` (configuration not stated), for which the results for the Activity (with HEK293; in assay [2]; in assay [3]) were 82.2%, 70.2% and 79.5%, respectively. The IC50 in assay [1] was 7.59 µM.

For `O=C(c1ccccc1F)c1cc(F)ccc1/C=C\OCCN1CCCC(C(=O)O)C1` (configuration not stated), the Activity with HEK293 worked out at 45.1%; in assay [3] it was 43.5%. Further, half-maximal inhibition in assay [1] (IC50) required 0.759 µM.

As to `O=C(c1ccccc1)c1ccccc1/C=C\OCCN1CCCC(C(=O)O)C1` (configuration not stated), the Activity in the assay on HEK293 was 72.4%; in assay [2] it was 72.3%; in assay [3] it was 59.8%. In assay [1], this molecule had a half-inhibitory concentration (IC50) of 7.08 µM.

For `O=C(O)C1CCCN(CCO/C=C\c2cc(F)ccc2Cc2cccc(F)c2)C1` (configuration not stated), the figures for the Activity (in the assay with HEK293; in assay [2]) were 56% and 60.3%, respectively. Moreover, the midpoint of inhibition in assay [1], the IC50, lay at 0.302 µM.

As for `O=C(c1cccc(F)c1)c1cc(F)ccc1/C=C\OCCN1CCCC(C(=O)O)C1` (configuration not stated), the Activity with HEK293 stood at 45.2%; in assay [2] it was 56.9%; in assay [3], 52.7%. The same molecule had an IC50 in assay [1] of 0.794 µM.

Turning to `O=C(c1ccccc1F)c1ccc(F)cc1/C=C\OCCN1CCCC(C(=O)O)C1` (configuration not stated), the Activity in the assay with HEK293 was 86.3%; in assay [2] it was 74.5%; in assay [3] it was 83.2%. Also, the IC50 in assay [1] is 3.02 µM.

Consider `O=C(O)C1CCCN(CCO/C=C/c2ccccc2Cc2ccccc2)C1` (configuration not stated), for which the IC50 was 31.6 µM in “cells” and 4.17 µM in assay [1]. The Activity in assay [2] was found to be 60.2%.

For `O=C(O)C1CCCN(CCO/C=C/c2cc(F)ccc2Cc2cccc(F)c2)C1` (configuration not stated), the Activity was 51.8% with HEK293, 70.5% in assay [2] and 59.3% in assay [3]. This molecule showed an IC50 in assay [1] of 6.76 µM.

For the molecule `O=C(O)C1CCCN(CCO/C=C\c2cc(F)ccc2Cc2ccccc2F)C1` (configuration not stated), the 50% inhibitory concentration (IC50) was 49 µM in the assay “cells” and 0.302 µM in assay [1]. Also, the Activity in assay [2] stood at 71.1%.

As for `O=C(c1ccc(F)cc1)c1ccc(F)cc1/C=C/OCCN1CCCC(C(=O)O)C1` (configuration not stated), the Activity in the assay with HEK293 is 94.3%; in assay [2] it was 61.2%; in assay [3], 97.7%. In addition, in assay [1], the IC50 is 20.9 µM.

For `O=C(O)C1CCCN(CCO/C=C\c2ccc(F)cc2Cc2ccccc2F)C1` (configuration not stated), the half-inhibitory concentration (IC50) is 60.3 µM in the assay “cells” and 0.631 µM in assay [1]. Besides, the Activity in assay [2] came to 80.1%.

As for `O=C(O)[C@@H]1CCCN(CCC=C(c2ccccc2)c2ccccc2)C1`, the IC50 is 275 µM in “cells” and 0.692 µM in assay [1].

As for `O=C(c1cccc(F)c1)c1ccc(F)cc1/C=C\OCCN1CCCC(C(=O)O)C1` (configuration not stated), the Activity in the assay with HEK293 is 52.1%; in assay [2], 96.1%; in assay [3], 83.6%. Besides, inhibition in assay [1] was half-maximal at 2.63 µM (IC50).

`Cc1ccsc1C(=COCCN1CCC[C@@H](C(=O)O)C1)c1sccc1C` had an IC50 in assay [1] of 0.0141 µM.

`O=C(c1ccccc1F)c1ccc(F)cc1/C=C/OCCN1CCCC(C(=O)O)C1` (configuration not stated): the values for the Activity (in the assay with HEK293; in assay [2]; in assay [3]) were 52.1%, 68.6% and 57.6%, respectively. The molecule also showed an IC50 in assay [1] of 8.13 µM.

For the molecule `O=C(c1ccccc1F)c1cc(F)ccc1/C=C/OCCN1CCCC(C(=O)O)C1` (configuration not stated), the IC50 in “cells” is 67.6 µM; in assay [1], 10.7 µM.

As to `Cc1ccsc1C(=CCCN1CCC[C@@H](C(=O)O)C1)c1sccc1C`, in the assay with HEK293, the Activity worked out at 73.4%.

Take `O=C(c1ccc(F)cc1)c1cc(F)ccc1/C=C/OCCN1CCCC(C(=O)O)C1` (configuration not stated): the Activity in the assay on HEK293 is 72.7%; in assay [2] it was 71.4%; in assay [3] it was 68.8%. The molecule further showed a concentration for half-maximal inhibition (IC50) in assay [1] of 1.86 µM.

Turning to `O=C(O)C1CCCN(CCO/C=C/c2ccc(F)cc2Cc2ccccc2F)C1` (configuration not stated), the IC50 in “cells” is 58.9 µM; in assay [1], 2.69 µM. The Activity in assay [2] came out at 57.5%; in assay [3] it was 80.1%.

For the molecule `O=C(O)C1CCCN(CCO/C=C\c2ccccc2Cc2ccccc2)C1` (configuration not stated), the Activity in the assay on HEK293 came out at 66%; in assay [2], 68.6%; in assay [3], 56%. The IC50 in assay [1] was 0.398 µM.

Take `O=C(O)C1CCCN(CCO/C=C/c2ccc(F)cc2Cc2ccc(F)cc2)C1` (configuration not stated): the Activity came to 63.7% with HEK293, 71.6% in assay [2] and 49.3% in assay [3]. The molecule also gave a half-inhibitory concentration (IC50) in assay [1] of 4.57 µM.

As for `O=C(O)[C@@H]1CCCN(CCOCCc2ccccc2Cc2ccccc2)C1`, inhibition in assay [1] was half-maximal at 0.1 µM (IC50).

For the molecule `O=C(O)C1CCCN(CCO/C=C/c2cc(F)ccc2Cc2ccc(F)cc2)C1` (configuration not stated), the IC50 in “cells” was 93.3 µM; in assay [1], 8.91 µM. Further, the Activity worked out at 58.1% in assay [2] and 62% in assay [3].

On to `O=C(c1cccc(F)c1)c1cc(F)ccc1/C=C/OCCN1CCCC(C(=O)O)C1` (configuration not stated), for which the Activity turned out to be 67.5% in assay [4], 67.6% in the assay with HEK293, 62.9% in assay [2] and 51.5% in assay [3].

With `O=C(c1ccccc1)c1ccccc1/C=C/OCCN1CCCC(C(=O)O)C1` (configuration not stated), the Activity was 79.8% in the assay on HEK293, 67.5% in assay [2] and 55.9% in assay [3]. For the same molecule, half-maximal inhibition in assay [1] (IC50) required 25.1 µM.

For `O=C(O)C1CCCN(CCO/C=C\c2ccc(F)cc2Cc2ccc(F)cc2)C1` (configuration not stated), the IC50 in “cells” was 25.7 µM; in assay [1] it was 1.17 µM. Besides, the Activity in assay [2] worked out at 64.8%.

Take `O=C(c1cccc(F)c1)c1ccc(F)cc1/C=C/OCCN1CCCC(C(=O)O)C1` (configuration not stated): the values for the IC50 (in the assay “cells”; in assay [1]) were 200 µM and 29.5 µM, respectively.

`O=C(c1ccc(F)cc1)c1cc(F)ccc1/C=C\OCCN1CCCC(C(=O)O)C1` (configuration not stated): the Activity in the assay on HEK293 was determined as 44.8%; in assay [2] it was 73%; in assay [3] it was 59.8%. This molecule also gave an IC50 in assay [1] of 0.339 µM.

With `O=C(O)C1CCCN(CCO/C=C\c2cc(F)ccc2Cc2ccc(F)cc2)C1` (configuration not stated), the Activity in the assay with HEK293 was found to be 50.3%. Moreover, the IC50 in assay [1] was 1.1 µM.
